The list is not random: actives were taken first. Their share in the collection is about 2.6%.
SENP7 block: SENP7 protease inhibitors, primary screen, biochemical, luminescence, uHTS | Sentrin-specific protease 7 (Homo sapiens), Q9BQF6 | recombinant SENP7, Z-RLRGG-aminoluciferin luminescence, 40 min | inhibition, % at 5 µM | 1.5% of 330,000 active;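 active means inhibition above about 50% at the single test dose, limit read from the data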;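 further: plate controls were DMSO with enzyme for no effect and no enzyme buffer wells for full effect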
Target sequence (Q9BQF6 706-1050 limits assumed): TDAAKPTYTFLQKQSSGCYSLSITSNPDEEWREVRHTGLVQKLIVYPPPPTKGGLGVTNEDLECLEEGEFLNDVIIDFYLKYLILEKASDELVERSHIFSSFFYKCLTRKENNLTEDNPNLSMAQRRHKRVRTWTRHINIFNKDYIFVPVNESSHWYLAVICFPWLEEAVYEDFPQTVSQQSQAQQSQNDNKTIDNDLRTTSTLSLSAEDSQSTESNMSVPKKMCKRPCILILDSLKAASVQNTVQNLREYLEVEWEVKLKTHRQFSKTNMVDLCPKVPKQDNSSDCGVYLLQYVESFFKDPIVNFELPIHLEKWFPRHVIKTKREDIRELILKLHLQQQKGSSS
Platelet DG rel: inhibitors of platelet dense granule secretion, primary screen, cell-based, MLPCN, human platelets | inhibition, %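 (compounds screened at 7.5 µM in platelet-rich plasma)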 | 0.22% of 300,000 active | human platelet-rich plasma, SFLLRN dense granule ATP release, luminescence;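 active means mean replicate score, as percent of positive control, at or above 50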
SENP1 FRET inh: human SENP1 catalytic domain inhibitors, primary screen, biochemical, FRET, uHTS. Sentrin-specific protease 1 (Homo sapiens), Q9P0U3. inhibition, % at 10 µM. 0.21% of 360,000 active. recombinant SENP1 catalytic domain, CyPet-SUMO1-YPet FRET cleavage;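 active means inhibition at least 30% at 10 µM, raw YFP signal under a set limit, fluorescence ratio 0.5 to 1.5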;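 further: 0% = enzyme with DMSO and 100% = no enzyme wells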
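Assay system – human recombinant His6-tagged SENP1 catalytic domain enzyme · Input – SENP1 enzyme, 20 pM final · Buffer or medium – Tris pH 8 buffer plus EDTA, NaCl, BME, BSA, NP40, catalase · Schedule – 50 min reaction at room temperature · Technique – FRET read of cyan and yellow fluorescence · Control set – no-enzyme wells low, DMSO-plus-enzyme wells high control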
SENP8 block-1: human SENP8 protease inhibitors, primary screen, biochemical, fluorescence, Nedd8 protein substrate, uHTS; Sentrin-specific protease 8 (Homo sapiens), Q96LD8; recombinant SENP8; inhibition, % at 20 µM; 0.64% of 360,000 active; AID 602440, 2012; in the data active means inhibition mostly above about 40%, no sharp cut-off; inactive means mostly below about 27%
SENP6 inh: SENP6 protease inhibitors, primary screen, biochemical, luminescence, uHTS | 1.8% of 330,000 active | Recombinant SENP6 catalytic domain, aminoluciferin luminescence | inhibition, % at 10 µM;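 active means inhibition above about 50% at the single tested dose, limit read from the data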;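 further: plate controls were DMSO wells with enzyme for no effect and DMSO wells lacking enzyme for full effect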
SENP8 block-2: SENP8 protease inhibitors, primary screen, biochemical, luminescence | Sentrin-specific protease 8 (Homo sapiens), Q96LD8 | purified SENP8, Z-RLRGG-aminoluciferin cleavage | inhibition, % at 10 µM | 1.2% of 330,000 active | AID 2540, 2010; in the data active means inhibition above about 50%
SENP8 confirm: SENP8 protease inhibitors, retest, confirmation, biochemical, luminescence, single concentration; shares compounds with SENP7 block; Recombinant SENP8, Z-RLRGG-aminoluciferin luminescence, 60 min; inhibition, % at 12.5 µM; 40% of 6,200 active;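 active means mean inhibition across replicates above about 50%, limit read from the data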
SENP6 conf: SENP6 protease inhibitors, confirmation, biochemical, luminescence, single concentration | shares compounds with SENP7 block | recombinant SENP6, Z-RLRGG-aminoluciferin luminescence | inhibition, % at 12.5 µM | 58% of 6,200 active
SENP7 conf: SENP7 protease inhibitors, retest, confirmation, biochemical, luminescence, single concentration; shares compounds with SENP7 block; recombinant SENP7, Z-RLRGG-aminoluciferin luminescence, 40 min; inhibition, % at 12.5 µM; 69% of 6,200 active; AID 488917, 2010
Casp3 SENP sel: caspase-3 protease inhibitors, confirmation, selectivity assay for SENP inhibitor project, biochemical, single concentration. shares compounds with SENP7 block. purified caspase-3, Z-DEVD-aminoluciferin luminescence, 60 min. inhibition, % at 12.5 µM. 60% of 6,200 active;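 active means mean inhibition above about 50%, limit read from the data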;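 further: plate controls were enzyme with DMSO for no effect and wells without caspase-3 for full effect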
Luc interf: luminescence interference (SENP counter-screen). shares compounds with SENP7 block. Pre-incubated SENP8/Z-RLRGG-aminoluciferin, luciferase luminescence interference. inhibition, % at 12.5 µM. 39% of 6,200 active. AID 488919;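 active means mean inhibition above about 50% when retested at one dose, limit read from the data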;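 further: plate controls were DMSO wells with completed reaction for no effect and substrate without enzyme for full effect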
* marks the source's active call; other numbers are inactive results; / = no result shown.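 How the source made its calls, unless noted: active means mean inhibition above about 50% in the one-dose retest (limit read from the data); inactive means the rest.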

SMILES	SENP7 block	Platelet DG rel	SENP1 FRET inh	SENP8 block-1	SENP6 inh	SENP8 block-2	SENP8 confirm	SENP6 conf	SENP7 conf	Casp3 SENP sel	Luc interf
O=C(Nc1ccc(Cl)cc1)Nc1cccc(C(=O)O)c1	97*	7	3	14	95*	95*	99*	99*	104*	87*	98*
N/C(=N\OC(=O)c1ccccc1Cl)c1ccccn1	100*	56*	-1	6	96*	93*	97*	98*	102*	98*	97*
Oc1cccc(Nc2ncnc3ccccc23)c1	11	-2	-1	-5	3	-1	/	/	/	/	/
O=C(O)c1cc2ccccc2c2c1C(=O)c1ccccc1-2	/	/	-5	4	/	/	/	/	/	/	/
COc1ccc(NC(=S)Nc2cccc3cnccc23)cc1	67*	12	-4	-31	88*	-7	11	40	22	7	4
Cc1cc(C)c2oc(C(=O)NC3CCS(=O)(=O)C3)cc(=O)c2c1 (stereo not drawn)	-3	13	-20	-134	3	0	/	/	/	/	/
COc1ccc2nc(Nc3ccccc3)sc2c1	84*	15	2	-1	56*	70*	88*	88*	98*	61*	84*
N#C/C(=C(/O)c1cccc(F)c1)c1nc2ccccc2s1	56*	5	-6	2	91*	77*	58*	59*	72*	77*	35
CNC(=O)CSc1cnc2ccccc2n1	-14	-8	1	-7	-5	-6	/	/	/	/	/
Cc1cc(C(=O)COc2cccc3cccnc23)c(C)n1C	29	-2	-25	-127	79*	13	8	7	7	10	9
COc1ccc(/C=N/NC(=O)c2nn(-c3ccc(C)c(C)c3)c(=O)c3ccccc23)cc1	-4	3	-1	-11	-7	-8	/	/	/	/	/
NC(=S)n1[nH]c(-c2ccc([N+](=O)[O-])cc2)c(N=Nc2cccc(Cl)c2)c1=O	-8	6	3	34	10	1	/	/	/	/	/
CCOC(=O)C1Nc2ccc(Br)cc2C2C=CCC12 (stereo not drawn)	-2	3	-7	59*	-12	1	/	/	/	/	/
COc1ccc(N/C=C\C(=O)c2ccc(C)cc2)cc1OC	-17	3	-29	-18	-1	-10	/	/	/	/	/
COc1ccc(C(=O)NNC(=O)c2ccccn2)cc1	100*	77*	7	8	99*	97*	98*	99*	102*	98*	98*
CC(=O)c1sc(NC(=O)c2ccccc2F)nc1C	87*	5	4	3	83*	83*	86*	84*	97*	93*	85*
CC(=O)C1=CCC(c2ccc(Cl)cc2)N(S(=O)(=O)c2ccc(C)cc2)C1 (stereo not drawn)	/	/	0	4	/	/	/	/	/	/	/
